From ChEMBL document CHEMBL1126891 (J Med Chem, 1993)

Tests used:
[1] = biological target: T1, DNA polymerase alpha catalytic subunit (Homo sapiens, UniProt P09884); assay: Effective concentration against DNA polymerase alpha; assay type: single protein
T1 sequence (P09884 whole entry): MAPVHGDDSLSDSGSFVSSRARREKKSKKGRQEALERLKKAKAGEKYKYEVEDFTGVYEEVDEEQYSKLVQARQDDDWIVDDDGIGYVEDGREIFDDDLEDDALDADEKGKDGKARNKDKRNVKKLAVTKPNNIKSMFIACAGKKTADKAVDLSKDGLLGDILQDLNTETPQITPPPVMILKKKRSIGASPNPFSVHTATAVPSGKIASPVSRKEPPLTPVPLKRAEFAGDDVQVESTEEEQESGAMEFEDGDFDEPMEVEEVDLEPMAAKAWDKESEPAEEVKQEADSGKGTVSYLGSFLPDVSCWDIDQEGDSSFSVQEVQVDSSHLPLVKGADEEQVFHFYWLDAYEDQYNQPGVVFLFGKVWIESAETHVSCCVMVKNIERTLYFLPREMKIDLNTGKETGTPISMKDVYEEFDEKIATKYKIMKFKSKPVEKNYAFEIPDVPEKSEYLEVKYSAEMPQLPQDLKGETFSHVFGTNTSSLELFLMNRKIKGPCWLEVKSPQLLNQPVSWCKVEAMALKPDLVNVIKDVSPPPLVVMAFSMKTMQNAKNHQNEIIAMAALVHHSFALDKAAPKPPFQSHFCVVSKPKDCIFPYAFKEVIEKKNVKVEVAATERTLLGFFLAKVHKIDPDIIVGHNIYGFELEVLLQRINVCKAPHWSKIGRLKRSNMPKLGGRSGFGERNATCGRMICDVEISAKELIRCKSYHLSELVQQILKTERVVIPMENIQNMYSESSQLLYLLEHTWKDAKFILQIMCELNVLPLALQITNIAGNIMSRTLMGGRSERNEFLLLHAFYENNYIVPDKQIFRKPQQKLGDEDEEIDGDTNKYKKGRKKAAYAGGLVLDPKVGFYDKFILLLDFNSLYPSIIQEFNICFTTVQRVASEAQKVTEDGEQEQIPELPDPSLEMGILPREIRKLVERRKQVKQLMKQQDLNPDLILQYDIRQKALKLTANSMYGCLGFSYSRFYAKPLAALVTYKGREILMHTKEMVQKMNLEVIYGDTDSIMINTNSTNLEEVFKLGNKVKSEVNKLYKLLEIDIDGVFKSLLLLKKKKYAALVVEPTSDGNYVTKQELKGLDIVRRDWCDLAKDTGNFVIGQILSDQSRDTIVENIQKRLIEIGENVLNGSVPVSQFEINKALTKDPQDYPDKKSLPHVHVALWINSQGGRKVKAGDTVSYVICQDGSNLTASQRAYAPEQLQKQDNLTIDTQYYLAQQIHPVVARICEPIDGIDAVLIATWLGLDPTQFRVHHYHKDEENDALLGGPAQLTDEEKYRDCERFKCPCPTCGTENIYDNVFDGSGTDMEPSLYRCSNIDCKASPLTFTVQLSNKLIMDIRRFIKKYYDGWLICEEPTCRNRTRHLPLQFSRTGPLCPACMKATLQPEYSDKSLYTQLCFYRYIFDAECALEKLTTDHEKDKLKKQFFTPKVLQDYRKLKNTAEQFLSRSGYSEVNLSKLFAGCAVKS
In short: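 DNA polymerase α enzyme assay using activated calf thymus DNA as template, with no NaCl or KCl added.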

[2] = system: Human alphaherpesvirus 2; assay: Inhibitory activity against Herpes simplex virus 2 in vero cells at 100 uM; assay type: functional; conditions: Human alphaherpesvirus 2, Vero
[3] = Toxicity observed in vero cells; assay type: cell-based; conditions: Chlorocebus sabaeus
[4] = biological target: T1, DNA polymerase alpha catalytic subunit; assay: Percent inhibition of DNA polymerase alpha at 100 uM
[5] = system: Nucleic Acid; assay: Effective concentration against DNA polymerase of Herpes simplex virus 2 (HSV-2); assay type: nucleic-acid assay, Human alphaherpesvirus 2
[6] = system: MRC5; assay: Inhibitory concentration against VZV in MRC5 cells; assay type: functional, cell-based; conditions: Homo sapiens
[7] = system: MRC5; assay: Inhibitory concentration against human cytomegalovirus (HCMV1) in MRC5 cells; assay type: functional, cell-based
[8] = system: Vero; assay: Cytotoxicity against vero cells; assay type: cell-based; conditions: Chlorocebus sabaeus
[9] = system: Vero; assay: Inhibitory concentration against HSV-1 in vero cells; assay type: functional, cell-based; conditions: Chlorocebus sabaeus
[10] = system: Vero; assay: Inhibitory concentration against HSV-2 in vero cells; assay type: functional, cell-based; conditions: Chlorocebus sabaeus
In short: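 HSV-2 plaque reduction assay in Vero cells; the value is reported as IC50 in µM.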

C[C@@]1(CO)[C@H](O)CC[C@]2(C)c3cc(O)ccc3CC[C@@H]12
EC50 [1]: 8 µM
inhibition at 100 µM [2]: 25%

COc1ccc2c(c1)[C@@]1(C)CCC[C@@](C)(N)[C@@H]1CC2
EC50 [1]: 1 µM
inhibition at 100 µM [2]: 100%

C[C@@]1(C(=O)O)CCC[C@]2(C)c3cc(O)c(C=O)cc3CC[C@@H]12
EC50 [1]: 5 µM
inhibition at 100 µM [2]: 0%

COc1cc2c(cc1CO)CC[C@H]1[C@](C)(CO)CCC[C@]21C
inhibition [3]: 100%
inhibition [4]: 3%

C[C@@]1(CO)[C@H](O)CC[C@@]2(C)[C@H]1CC[C@H]1C[C@@H]3C[C@@]12CC[C@]3(O)CO [APHIDICOLIN]
EC50 [5]: 5 µM

COc1cc2c(cc1CO)CC[C@H]1[C@](C)(C(=O)O)CCC[C@]21C
inhibition at 100 µM [2]: 13%

COC(=O)[C@]1(C)CCC[C@]2(C)c3cc(OC)c(CO)cc3CC[C@@H]12
inhibition at 100 µM [2]: 100%

C[C@@]1(C(=O)O)CCC[C@]2(C)c3cc(O)c(CO)cc3CC[C@@H]12
inhibition at 100 µM [2]: 15%

COc1ccc2c(c1)[C@@]1(C)CC[C@@H](O)[C@@](C)(CO)[C@@H]1CC2
inhibition at 100 µM [2]: 36%

COc1cc2c(cc1CO)CC[C@H]1[C@](C)(CO)[C@@H](O)CC[C@]21C
IC50 [6]: > 100 µM
IC50 [7]: > 100 µM
IC50 [8]: > 500 µM
IC50 [9]: > 100 µM
IC50 [10]: > 100 µM

COc1ccc2c(c1)[C@@]1(C)CC[C@H](O)[C@@](C)(CO)[C@@H]1CC2
inhibition at 100 µM [2]: 10%

C[C@@]1(CO)[C@@H](O)CC[C@@]2(C)c3cc(O)c(CO)cc3CC[C@@H]12
IC50 [6]: > 100 µM
IC50 [7]: > 100 µM
IC50 [8]: > 500 µM
IC50 [9]: > 200 µM
IC50 [10]: > 100 µM

C[C@@]1(CO)[C@H](O)CC[C@@]2(C)c3cc(O)c(CO)cc3CC[C@@H]12
IC50 [6]: > 100 µM
IC50 [7]: > 100 µM
IC50 [8]: > 500 µM
IC50 [9]: 222 µM
IC50 [10]: > 100 µM

C[C@@]1(CO)[C@H](O)CC[C@]2(C)C3=C[C@H](O)[C@H](CO)C[C@@H]3CC[C@@H]12
inhibition at 100 µM [2]: 0%

COc1cc2c(cc1CO)CC[C@H]1[C@](C)(CO)[C@H](O)CC[C@]21C
IC50 [6]: > 100 µM
IC50 [7]: > 100 µM
IC50 [8]: > 500 µM
IC50 [9]: > 100 µM
IC50 [10]: > 100 µM

C[C@@]1(CO)CCC[C@]2(C)c3cc(O)c(CO)cc3CC[C@@H]12
inhibition at 100 µM [2]: 0%

COC(=O)[C@]1(C)CCC[C@]2(C)c3cc(OC)c(C=O)cc3CC[C@@H]12
inhibition [3]: 100%

C[C@@]1(CO)[C@H](O)CC[C@]2(C)c3cc(O)c(CO)cc3CC[C@@H]12
EC50 [1]: 4 µM
IC50 [6]: > 100 µM
IC50 [7]: 76 µM
IC50 [8]: > 500 µM
IC50 [9]: 133 µM
IC50 [10]: > 100 µM
inhibition at 100 µM [2]: 90%

COc1ccc2c(c1)[C@@]1(C)CCC[C@@](C)(C(=O)O)[C@@H]1CC2
inhibition at 100 µM [2]: 31%
inhibition [4]: 4%

C[C@@]1(CO)[C@@H](O)CC[C@]2(C)c3cc(O)ccc3CC[C@@H]12
inhibition at 100 µM [2]: 34%

C[C@@]1(CO)[C@@H](O)CC[C@]2(C)c3cc(O)c(CO)cc3CC[C@@H]12
EC50 [1]: 7 µM
IC50 [6]: > 100 µM
IC50 [7]: > 100 µM
IC50 [8]: > 500 µM
IC50 [9]: 198 µM
IC50 [10]: > 100 µM
inhibition at 100 µM [2]: 19%
